Reference: ChEMBL document CHEMBL1122026, “Antiestrogenic properties of substituted benz[a]anthracene-3,9-diols” (1982)

Assays:
[1] = organism: Rattus norvegicus; assay: Antiestrogenic potency was measured by inhibition of estrus in ovariectomized rats treated with 17-beta-estradiol at a dose of 5 mg; format: functional
Procedure, shortened: (§1)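 Ovariectomized rats were given 17β-estradiol together with the test compound. Vaginal smears were taken 32 h later; rats with cornified epithelial cells in the smear were scored as in estrus. The 32 h time point was chosen from smears taken at 0, 8, 24, 32, 48, 56 and 72 h. Read-out: percentage of rats in estrus, and its inhibition.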

[2] = organism: Rattus norvegicus; assay: Antiestrogenic potency was measured by inhibition of estrus in ovariectomized rats treated with 17-beta-estradiol at a dose of 0.5 mg; format: functional; procedure, shortened: as §1
[3] = organism: Rattus norvegicus; assay: Affinity constant was measured by inhibition of estrus in ovariectomized rats treated with 17-beta-estradiol at a dose of 5 mg; format: functional, organism-based
[4] = organism: Rattus norvegicus; assay: Affinity constant was measured by inhibition of estrus in ovariectomized rats treated with 17-beta-estradiol; format: functional, organism-based

| Compound | Inhibition [1] [%] | Inhibition [2] [%] | Ka [3] [M⁻¹] | Ka [4] [M⁻¹] |
| --- | --- | --- | --- | --- |
| Cc1c2cc(O)ccc2c(C)c2c1ccc1cc(O)ccc12 | 74 | 44 | 1.7e+08 |  |
| Cc1c2ccc(O)cc2cc2ccc3cc(O)ccc3c12 | 44 |  | 4.3e+07 |  |
| COc1ccc2c(c1)CCC(c1ccccc1)=C2c1ccc(OCCN2CCCC2)cc1 [NAFOXIDINE] |  | 44 |  |  |
| CC(=O)Oc1ccc2c(ccc3c(C)c4cc(OC(C)=O)ccc4c(C)c32)c1 | 67 |  |  |  |
| C[C@]12CC[C@@H]3c4ccc(O)cc4CC[C@H]3[C@@H]1C[C@@H](O)[C@@H]2O |  |  |  | 7e+09 |
| Oc1ccc2cc3c(ccc4cc(O)ccc43)cc2c1 | 12 |  | 3e+07 |  |
| Cc1c2cc(O)ccc2cc2c1ccc1cc(O)ccc12 | 22 |  | 1.8e+09 |  |
